Compounds with a hit are over-represented: about 2% of the library has one in this group of screens.
SR-BI uptake up – activators of SR-BI mediated DiI-HDL uptake, primary screen, ldlA[mSR-BI] CHO cells, DiI fluorescence. 3 h; 100 = double the neutral-control signal. activation, % at 12.5 µM. actives 0.096% (n = 320,000);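 active = mean replicate activation of at least 60% and every replicate at or above 60%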;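 also: 0% = median plate neutral-control signal and 100% = twice that signal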
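Material – SR-BI-overexpressing, LDLR-lacking CHO cells · Medium – BSA-supplemented, HEPES-buffered Ham's F12, pH 7.4 · Doses – single concentration · Times – compound with DiI-HDL co-incubation, 3 h at 37 °C · Measured by – bottom-read fluorescence, 550/595 nm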
CDK5 inh – inhibitors of human CDK5/p35 kinase, primary screen, biochemical, single concentration; Cyclin-dependent kinase 5 (Homo sapiens) + Cyclin-dependent kinase 5 activator 1 (Homo …; Recombinant CDK5/p35, ADP-Glo luminescence, 60 min; inhibition, % at 10 µM; actives 0.01% (n = 330,000); AID 488839, 2010;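 active = highest replicate inhibition of at least 50% and at least 75% of replicates reaching 50%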;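 also: plate controls were DMSO neutral control for no effect and GW8510 at 10 µM for full effect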
Target sequence (Q00535 whole entry, looked up): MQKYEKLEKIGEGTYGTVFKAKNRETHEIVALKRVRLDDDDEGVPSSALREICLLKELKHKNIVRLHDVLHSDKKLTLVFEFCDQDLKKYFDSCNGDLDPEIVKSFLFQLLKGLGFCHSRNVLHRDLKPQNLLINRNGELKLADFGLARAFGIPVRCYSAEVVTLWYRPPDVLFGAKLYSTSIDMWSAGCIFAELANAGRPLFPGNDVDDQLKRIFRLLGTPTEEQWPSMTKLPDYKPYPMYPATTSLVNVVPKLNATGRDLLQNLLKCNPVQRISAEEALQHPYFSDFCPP
Target sequence (Q15078 whole entry, looked up): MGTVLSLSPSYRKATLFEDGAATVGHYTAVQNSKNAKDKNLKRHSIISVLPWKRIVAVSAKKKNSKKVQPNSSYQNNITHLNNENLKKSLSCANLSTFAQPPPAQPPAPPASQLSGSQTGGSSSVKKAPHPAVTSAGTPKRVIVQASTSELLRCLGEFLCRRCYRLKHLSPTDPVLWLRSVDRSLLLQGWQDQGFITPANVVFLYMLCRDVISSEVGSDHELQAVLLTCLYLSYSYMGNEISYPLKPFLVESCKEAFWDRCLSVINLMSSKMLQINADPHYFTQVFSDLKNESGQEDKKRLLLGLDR
dFosB activator – activators of delta FosB homodimer, primary screen, biochemical, fluorescence polarization, TAMRA-CDK5 oligo, single point | Protein FosB (Mus musculus), P13346 | purified delta FosB; percent of positive-control signal above neutral wells | activation, % at 25 µM | actives 0.99% (n = 340,000);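 active = mean activation above about 17%, with every replicate also reaching it, limit read from the data, passing the limit was not always enough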
SR-BI HDL uptake – inhibitors of SR-BI mediated HDL lipid uptake, primary screen, ldlA[mSR-BI] cells, fluorescence, single point; Scavenger receptor class B member 1 (Mus musculus), Q61009; ldlA[mSR-BI] CHO cells, DiI-HDL uptake fluorescence, 3 h; inhibition, % at 12.5 µM; actives 0.96% (n = 320,000); AID 488896, 2010;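 active = mean replicate inhibition of at least 70% and a set share of replicates each scoring 70 or more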;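 also: 0% = median of neutral control wells and 100% = median of positive control wells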
* = called active by the depositor.

What do the screens show for `COc1cc(OC)cc(C(=O)Nc2nc(CC(=O)NCc3ccc(F)cc3)cs2)c1`?
SR-BI uptake up: -52.7; CDK5 inh: 1.0; dFosB activator: -0.8; SR-BI HDL uptake: 52.7

What do the screens show for `Cn1c(=S)n(/N=C/c2cccs2)c2ccccc21`?
SR-BI uptake up: 262.3*; CDK5 inh: -1.9; dFosB activator: 1.3; SR-BI HDL uptake: -262.3

Results for COc1ccccc1NC(=O)Nc1nc(CC(=O)Nc2ccc(N(C)C)cc2)cs1 ?
SR-BI uptake up: -90.7; CDK5 inh: 0.9; dFosB activator: -0.6; SR-BI HDL uptake: 90.7*

How did Cc1cc(/C=N\NC(=O)c2cccs2)c(C)n1-c1ccc2ncccc2c1 do in these assays?
SR-BI uptake up: -73.3; CDK5 inh: -0.3; dFosB activator: 3.7; SR-BI HDL uptake: 73.3*

How did CCOC(=O)N1CCN(S(=O)(=O)c2ccc(C(=O)NNc3nc4ccc(Cl)cc4s3)cc2)CC1 do in these assays?
SR-BI uptake up: -128.3; CDK5 inh: -0.9; dFosB activator: 14.9; SR-BI HDL uptake: 128.2*

Results for N/C(=N\OC(=O)COc1ccc2ccccc2c1)c1cccnc1 ?
CDK5 inh: -0.3; dFosB activator: -13.8

What do the screens show for `O=C(N/N=C/c1cccc([N+](=O)[O-])c1O)c1cccs1`?
SR-BI uptake up: -98.4; CDK5 inh: 2.9; dFosB activator: -2.6; SR-BI HDL uptake: 98.4*

How did COc1ccccc1C(=O)Nc1cc(Cl)ccc1O do in these assays?
SR-BI uptake up: -23.6; CDK5 inh: 0.6; dFosB activator: 3.6; SR-BI HDL uptake: 23.6

Results for O=C(N/N=C/c1cc(Cl)ccc1O)c1ccccc1Br ?
SR-BI uptake up: -78.5; CDK5 inh: -1.0; dFosB activator: -12.1; SR-BI HDL uptake: 78.5*

What do the screens show for `O=C(OCc1ccc(Cl)c(Cl)c1)c1ccc[nH]1`?
SR-BI uptake up: -7.4; CDK5 inh: -0.8; dFosB activator: -9.1; SR-BI HDL uptake: 7.4

What do the screens show for `COc1ccccc1C(=O)COC(=O)/C(=C/c1ccccc1)NC(C)=O`?
SR-BI uptake up: -22.9; CDK5 inh: -0.9; dFosB activator: -5.8; SR-BI HDL uptake: 22.9

What do the screens show for `O/N=C/c1ccc2cccc(O)c2n1`?
CDK5 inh: 1.3; dFosB activator: 3.3

How did O=C(CN1c2ccccc2Sc2ccccc21)NNC(=S)Nc1ccc(Cl)cc1Cl do in these assays?
SR-BI uptake up: -75.9; CDK5 inh: -3.7; dFosB activator: -3.0; SR-BI HDL uptake: 75.9*

Results for CN=c1scc(-c2ccco2)n1/N=C/c1ccc(O)c(O)c1 ?
SR-BI uptake up: -73.0; CDK5 inh: 6.5; dFosB activator: -13.8; SR-BI HDL uptake: 73.0*

Results for CCOC(=O)N1CCN(S(=O)(=O)c2ccc(C(=O)NNc3nc4c(C)cccc4s3)cc2)CC1 ?
SR-BI uptake up: -102.5; CDK5 inh: -2.5; dFosB activator: -18.1; SR-BI HDL uptake: 102.5*

What do the screens show for `COc1ccc(C(=O)Nc2ccccc2N2CCCCC2)cc1[N+](=O)[O-]`?
SR-BI uptake up: -77.5; CDK5 inh: 0.4; dFosB activator: 0.1; SR-BI HDL uptake: 77.5*

What do the screens show for `COc1ccccc1NC(=O)N1CCN(c2ccc(F)cc2)CC1`?
SR-BI uptake up: -1.6; CDK5 inh: -0.1; dFosB activator: 7.8; SR-BI HDL uptake: 1.6

How did O=C(Nc1sc2c(c1C(=O)NC1CCCCC1)CCC2)c1ccco1 do in these assays?
SR-BI uptake up: -74.7; CDK5 inh: -0.5; dFosB activator: -5.4; SR-BI HDL uptake: 74.7*

How did COc1ccc(Cc2nnc(NC(=O)c3ccc(F)cc3)s2)cc1OC do in these assays?
SR-BI uptake up: 9.4; CDK5 inh: 2.6; dFosB activator: 3.8; SR-BI HDL uptake: -9.4

What do the screens show for `Cc1ccc(N(CC(=O)NCCSc2ccccn2)S(C)(=O)=O)cc1`?
SR-BI uptake up: -0.1; CDK5 inh: -2.0; dFosB activator: 0.8; SR-BI HDL uptake: 0.1

How did CCOc1ccccc1NC(=O)c1ccc(OCC(=O)N2CCOCC2)c(OC)c1 do in these assays?
SR-BI uptake up: -30.8; CDK5 inh: 2.1; dFosB activator: -2.9; SR-BI HDL uptake: 30.8

What do the screens show for `COc1ccc(-c2oc3ccc(-c4ccc5c(c4)OCO5)cc3c2C#CC2(O)CCCCC2)cc1`?
SR-BI uptake up: -84.0; CDK5 inh: -0.6; dFosB activator: 3.2; SR-BI HDL uptake: 84.0*

What do the screens show for `CC1=CC(=C(C#N)C#N)C=C(C)N1CCN1CCN(C(=O)Nc2cccc(Cl)c2)CC1`?
SR-BI uptake up: -52.9; CDK5 inh: 0.4; dFosB activator: 30.1*; SR-BI HDL uptake: 52.9

How did Cc1cccc(OCC(=O)Nc2nc3ccc([N+](=O)[O-])cc3s2)c1C do in these assays?
SR-BI uptake up: 27.0; CDK5 inh: 0.8; dFosB activator: -4.6; SR-BI HDL uptake: -27.0

Results for Cc1ccc(CNC(=O)c2cc3c(-c4ccc(Cl)cc4)nn(C)c3s2)o1 ?
SR-BI uptake up: -76.4; CDK5 inh: 0.8; dFosB activator: -20.7; SR-BI HDL uptake: 76.4*

Results for CN(C)/C=C/C(=O)c1ccc2noc(-c3ccc(F)cc3)c2c1 ?
SR-BI uptake up: -86.5; CDK5 inh: 1.2; dFosB activator: -2.8; SR-BI HDL uptake: 86.5*

What do the screens show for `COc1cc(/C=C/c2sc3ccccc3[n+]2CCCS(=O)(=O)[O-])ccc1O`?
SR-BI uptake up: 18.4; CDK5 inh: 18.8; dFosB activator: 241.3*; SR-BI HDL uptake: -18.4

Results for CC1Oc2ccccc2N(CC(=O)NC2CCCCC2)C1=O (stereo not drawn) ?
SR-BI uptake up: 14.0; CDK5 inh: 0.4; dFosB activator: 0.7; SR-BI HDL uptake: -14.0

Results for COc1ccc(C(=O)Nc2ccc(Nc3ccccc3)cc2)cc1OC ?
SR-BI uptake up: -79.1; CDK5 inh: 0.9; dFosB activator: 2.3; SR-BI HDL uptake: 79.1*

How did CCOc1ccc(CCNC(=O)CCCn2c(=O)c3cccn3c3cccnc32)cc1OCC do in these assays?
SR-BI uptake up: -76.4; CDK5 inh: 0.8; dFosB activator: -2.2; SR-BI HDL uptake: 76.4*

Results for Cc1ccc(C(=O)NNC(=O)c2cccc(S(=O)(=O)N3CCOCC3)c2)cc1 ?
CDK5 inh: 0.0; dFosB activator: -10.2; SR-BI HDL uptake: 1.5

What do the screens show for `CCOC(=O)c1c(NC(=O)C(=O)N/N=C/c2ccccc2OC)sc2c1CCCCC2`?
SR-BI uptake up: -51.6; CDK5 inh: -0.8; dFosB activator: -7.6; SR-BI HDL uptake: 51.6

How did O=C(CCSc1nc2ccccc2s1)N/N=C/c1c(O)ccc2ccccc12 do in these assays?
SR-BI uptake up: -105.0; CDK5 inh: 2.0; dFosB activator: 21.0*; SR-BI HDL uptake: 105.0*

Screening data (PubChem)
